In ChEMBL document CHEMBL2203070, “1-(3,4,5-Trimethoxyphenyl)ethane-1,2-diyl esters, a novel compound class with potent chemoreversal activity” (Bioorg Med Chem Lett, 2012):

How the values were obtained:
[1] = Cytotoxicity against human KB cells assessed as cell viability at 10 uM after 72 hrs by SRB method relative to control; type: cell-based; conditions: read-out: Activity
[2] = Potentiation of paclitaxel-mediated cytotoxicity against human KBVIN cells assessed as cell viability at 10 uM after 72 hrs by SRB method relative to control; type: functional; conditions: read-out: Activity
[3] = Cytotoxicity against human KBVIN cells assessed as cell viability at 10 ug/ml; type: cell-based; conditions: read-out: Activity
[4] = Cytotoxicity against human KB cells assessed as cell viability at 10 ug/ml; type: cell-based; conditions: read-out: Activity
[5] = Cytotoxicity against human A549 cells assessed as cell viability at 10 ug/ml; type: cell-based; conditions: read-out: Activity
[6] = Cytotoxicity against human KBVIN cells assessed as cell viability at 10 uM after 72 hrs by SRB method relative to control; type: cell-based; conditions: read-out: Activity
[7] = Cytotoxicity against human DU145 cells assessed as cell viability at 10 ug/ml; type: cell-based, DU-145; conditions: read-out: Activity
[8] = tested on: KB; test: Potentiation of paclitaxel-mediated cytotoxicity against human KB cells assessed as cell viability at 10 uM after 72 hrs by SRB method relative to control; type: functional; conditions: read-out: Activity
[9] = target: Multidrug resistance-associated protein 1 (Homo sapiens, UniProt P33527); test: Inhibition of MRP-mediated Fluo3 efflux in human KBVIN cells at 10 uM incubated for 1 hr prior to Fluo3-addition measured after 2 hrs by fluorescence microscopic analysis; type: cell-based
Method in brief: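 KB or KBvin cells pretreated 1 h with compound or DMSO, then Fluo-3 AM (fluorogenic MRP substrate) added for 2 h; intracellular Fluo-3 retention judged by fluorescence microscopy.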

[10] = Potentiation of vincristine-mediated cytotoxicity against human KBVIN cells assessed as reduction in vincristine IC50 at 10 uM after 72 hrs by SRB method relative to control; type: functional
Method in brief: (§1)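 IC50 of paclitaxel, vincristine or doxorubicin measured in KBvin cells with and without 10 μM compound; reversal fold = IC50 (drug alone)/IC50 (drug + compound); mean ± SD of three independent experiments; verapamil as reference.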

[11] = Potentiation of doxorubicin-mediated cytotoxicity against human KBVIN cells assessed as reduction in doxorubicin IC50 at 10 uM after 72 hrs by SRB method relative to control; type: functional; method in brief: as §1
[12] = tested on: KBVIN; conditions: Homo sapiens
[13] = Potentiation of vincristine-mediated cytotoxicity against human KBVIN cells assessed as reduction in vincristine IC50 at 10 uM after 72 hrs by SRB method relative to verapamil; type: functional; method in brief: as §1
[14] = Potentiation of paclitaxel-mediated cytotoxicity against human KBVIN cells assessed as reduction in paclitaxel IC50 at 10 uM after 72 hrs by SRB method relative to control; type: functional; method in brief: as §1

Sequence of Multidrug resistance-associated protein 1 (P33527 whole entry): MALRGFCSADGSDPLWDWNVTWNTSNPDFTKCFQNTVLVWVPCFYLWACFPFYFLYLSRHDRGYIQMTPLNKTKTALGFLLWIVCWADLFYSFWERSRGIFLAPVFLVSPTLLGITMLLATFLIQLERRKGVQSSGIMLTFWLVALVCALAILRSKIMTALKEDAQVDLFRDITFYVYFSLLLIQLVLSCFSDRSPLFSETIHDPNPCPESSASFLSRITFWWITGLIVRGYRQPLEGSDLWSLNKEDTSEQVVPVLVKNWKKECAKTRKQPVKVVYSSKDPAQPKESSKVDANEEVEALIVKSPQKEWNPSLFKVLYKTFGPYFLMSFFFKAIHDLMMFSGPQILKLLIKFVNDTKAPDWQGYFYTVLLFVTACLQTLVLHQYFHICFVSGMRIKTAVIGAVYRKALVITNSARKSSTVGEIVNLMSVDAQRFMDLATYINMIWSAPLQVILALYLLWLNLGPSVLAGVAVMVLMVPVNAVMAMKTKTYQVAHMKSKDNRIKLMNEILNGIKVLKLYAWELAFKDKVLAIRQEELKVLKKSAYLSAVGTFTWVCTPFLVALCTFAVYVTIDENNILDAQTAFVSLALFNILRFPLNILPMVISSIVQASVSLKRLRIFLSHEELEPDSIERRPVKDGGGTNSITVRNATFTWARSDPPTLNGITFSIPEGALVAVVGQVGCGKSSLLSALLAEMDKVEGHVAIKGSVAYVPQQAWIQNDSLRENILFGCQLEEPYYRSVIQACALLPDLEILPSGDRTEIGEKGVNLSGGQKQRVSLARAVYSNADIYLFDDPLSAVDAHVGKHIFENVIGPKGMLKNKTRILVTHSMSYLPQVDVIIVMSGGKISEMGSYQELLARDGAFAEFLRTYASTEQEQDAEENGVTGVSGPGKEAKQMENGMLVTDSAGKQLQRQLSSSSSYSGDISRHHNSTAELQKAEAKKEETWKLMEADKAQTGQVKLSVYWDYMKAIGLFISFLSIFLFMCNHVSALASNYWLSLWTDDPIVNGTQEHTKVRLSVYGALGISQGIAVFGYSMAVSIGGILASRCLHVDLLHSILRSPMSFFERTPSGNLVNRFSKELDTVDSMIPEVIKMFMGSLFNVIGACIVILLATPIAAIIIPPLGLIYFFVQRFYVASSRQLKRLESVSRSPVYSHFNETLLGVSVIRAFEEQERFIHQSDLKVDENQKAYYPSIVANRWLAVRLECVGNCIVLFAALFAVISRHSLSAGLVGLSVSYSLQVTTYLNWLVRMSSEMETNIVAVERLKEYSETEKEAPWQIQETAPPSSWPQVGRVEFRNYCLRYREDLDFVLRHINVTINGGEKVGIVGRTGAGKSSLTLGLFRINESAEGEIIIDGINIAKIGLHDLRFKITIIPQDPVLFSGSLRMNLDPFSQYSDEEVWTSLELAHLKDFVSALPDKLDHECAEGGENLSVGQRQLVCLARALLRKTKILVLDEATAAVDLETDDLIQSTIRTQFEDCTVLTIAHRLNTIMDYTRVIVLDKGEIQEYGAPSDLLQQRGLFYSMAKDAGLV

Structure (SMILES) | viability at 72 h, 10 µM [1] [%] | viability at 10 µM [2] [%] | viability at 10 ug/ml [3] [%] | viability at 10 ug/ml [4] [%] | viability at 10 ug/ml [5] [%] | viability at 72 h, 10 µM [6] [%] | viability at 10 ug/ml [7] [%] | viability at 10 µM [8] [%] | inhibition (INH) [9] | fold change (FC) [10] | fold change (FC) [11] | Flu intensity [12] | fold change (FC) [13] | fold change (FC) [14]
COc1cc(C(O)COC(=O)C2CCCCC2)cc(OC)c1OC (stereo not given) | 98.9 | 103 | > 80 | > 80 | > 80 | 110 | > 80 | 96.7 | – | – | – | – | – | –
COc1cc(C(O)CO)cc(OC)c1OC (stereo not given) | 101 | 99 | > 80 | > 80 | > 80 | 92.4 | > 80 | 96.8 | – | – | – | – | – | –
COc1cc(C(=O)OCC(O[Si](C)(C)C(C)(C)C)c2cc(OC)c(OC)c(OC)c2I)cc(OC)c1OC (stereo not given) | 64.2 | 19.6 | 36.7 | 26.1 | 37 | 41 | 0 | 58 | – | – | – | – | – | –
COc1cc(C(=O)OCC(OC(=O)c2cc(OC)c(OC)c(OC)c2)c2cc(OC)c(OC)c(OC)c2I)cc(OC)c1OC (stereo not given) | 84.2 | 0 | 47 | 75.4 | 56.2 | 87.1 | 46.6 | 73.7 | Not Active | 2285 | 156 | 456 | 340 | 141
COc1cc(C(=O)OCC(O)c2cc(OC)c(OC)c(OC)c2I)cc(OC)c1OC (stereo not given) | 77 | 0 | > 80 | > 80 | > 80 | 83.3 | > 80 | 75.7 | – | 798 | 51 | 226 | – | 164
COc1ccc(/C=C/C(=O)OCC(OC(=O)/C=C/c2ccccc2)c2cc(OC)c(OC)c(OC)c2I)cc1OC (stereo not given) | 85.9 | 0 | > 80 | > 80 | > 80 | 95.3 | > 80 | 76.5 | – | 620 | 23 | 414 | – | 166
C/C=C/C=C/C(=O)OCC(OC(=O)/C=C/C=C/C)c1cc(OC)c(OC)c(OC)c1 (stereo not given) | 91.2 | 31.3 | 50.1 | 74.7 | 49.6 | 81.5 | 40.8 | 76.8 | – | – | – | – | – | –
COc1cc(C(COC(C)=O)OC(C)=O)cc(OC)c1OC (stereo not given) | 98 | 92 | > 80 | > 80 | > 80 | 91.5 | > 80 | 96 | – | – | – | – | – | –
C/C=C/C(=O)OCC(OC(=O)CCCCCCCCCCC)c1cc(OC)c(OC)c(OC)c1 (stereo not given) | 91.1 | 44 | 41.1 | 76.2 | 51.1 | 79.9 | 41.9 | 83.9 | – | – | – | – | – | –
COc1ccc(CCN(C)CCCC(C#N)(c2ccc(OC)c(OC)c2)C(C)C)cc1OC (stereo not given) [VERAPAMIL] | – | – | – | – | – | – | – | – | – | 97 | 6 | – | – | 72
COc1cc(C(=O)OCC(O[Si](C)(C)C(C)(C)C)c2cc(OC)c(OC)c(OC)c2)cc(OC)c1OC (stereo not given) | 83.9 | 12.3 | > 80 | > 80 | > 80 | 74.3 | > 80 | 70.3 | Active | 1684 | 79 | 184 | – | 216
COc1cc(C(O)CO)c(I)c(OC)c1OC (stereo not given) | 95.1 | 91.8 | > 80 | > 80 | > 80 | 90 | > 80 | 97 | – | – | – | – | – | –
